Here are results for 15 compounds from ChEMBL document CHEMBL3745597, “Fragment-Based Discovery of Subtype-Selective Adenosine Receptor Ligands from Homology Models” (J Med Chem, 2015).

Experiment [1] has as its target T1, Adenosine receptor A3 (Homo sapiens, UniProt P0DMS8). The experiment is described as follows: Displacement of CA200645 from human adenosine A3 receptor expressed in CHO CRE-SPAP cells incubated for 1 hr by fluorescence analysis. Type of experiment: cell-based. The method in brief:
(§1)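 Live confluent CHO cells expressing A1AR or A3AR were washed into HEPES-buffered saline, pH 7.4. Increasing concentrations of competitor were added with 25 nM fluorescent xanthine ligand CA200645 and incubated 1 h at 37°C, then imaged for total intensity. IC50 was converted to Ki by Cheng-Prusoff using ligand KD 17.0 nM (A1) or 3.11 nM (A3). Values are mean of n experiments run in duplicate.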

Experiment [2] deals with Adenosine receptors; A1 & A3 (Homo sapiens) (UniProt P30542+P0DMS8). The experiment is described as follows: Selectivity ratio of Ki for human adenosine A1 receptor expressed in CHO cells to Ki for human adenosine A3 receptor expressed in CHO CRE-SPAP cells. The format is functional, cell-based. The method in brief:
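Ratio of Ki at A1AR to Ki at A3AR. Both Ki values come from the live-cell CA200645 competition assay (25 nM tracer, 1 h, 37°C), with Cheng-Prusoff correction using KD 17.0 nM (A1) and 3.11 nM (A3).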

The next experiment concerns the target T2, Adenosine receptor A1 (Homo sapiens, UniProt P30542).
T2 sequence (P30542 whole entry): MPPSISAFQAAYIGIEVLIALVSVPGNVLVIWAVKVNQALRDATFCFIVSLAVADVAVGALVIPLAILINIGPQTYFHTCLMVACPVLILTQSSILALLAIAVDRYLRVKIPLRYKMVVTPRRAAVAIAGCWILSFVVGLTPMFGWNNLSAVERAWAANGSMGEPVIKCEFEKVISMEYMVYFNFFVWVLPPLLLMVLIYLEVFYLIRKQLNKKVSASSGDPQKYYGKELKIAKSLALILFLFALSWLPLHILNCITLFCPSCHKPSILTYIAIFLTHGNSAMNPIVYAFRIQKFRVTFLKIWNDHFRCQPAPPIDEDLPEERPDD
The experiment is described as follows: Displacement of CA200645 from human adenosine A1 receptor expressed in CHO cells incubated for 1 hr by fluorescence analysis. Type of experiment: cell-based. The method in brief: as §1

In experiment [3] the target is T3, Adenosine receptor A2a (Homo sapiens, UniProt P29274). The experiment is described as follows: Displacement of [3H]-ZM241385 from human adenosine A2A receptor expressed in HeLa cells at 10 uM. The format is cell-based. The method in brief: (§2)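 Human A2AAR expressed in transfected HeLa cells, with [3H]-ZM241385 as radioligand. Percent inhibition was measured at a single 10 µM concentration. Ki was determined only where displacement exceeded 50% at 10 µM.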
T3 sequence (P29274 whole entry): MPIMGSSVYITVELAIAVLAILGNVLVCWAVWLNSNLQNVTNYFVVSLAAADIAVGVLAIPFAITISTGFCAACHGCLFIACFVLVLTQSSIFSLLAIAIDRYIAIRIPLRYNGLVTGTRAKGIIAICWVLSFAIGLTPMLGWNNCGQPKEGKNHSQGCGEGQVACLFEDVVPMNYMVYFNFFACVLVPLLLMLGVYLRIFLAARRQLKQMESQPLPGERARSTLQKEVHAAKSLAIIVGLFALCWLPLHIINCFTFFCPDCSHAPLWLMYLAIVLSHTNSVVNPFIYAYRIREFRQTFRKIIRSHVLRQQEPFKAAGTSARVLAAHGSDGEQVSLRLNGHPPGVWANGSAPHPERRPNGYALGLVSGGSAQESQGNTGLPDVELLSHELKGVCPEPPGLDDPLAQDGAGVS

For experiment [4], the target named is T1, Adenosine receptor A3. In words: Competitive antagonist activity at YFP linked human adenosine A3 receptor expressed in CHO CRE-SPAP cells assessed as inhibition of NECA-induced receptor internalization preincubated for 30 mins followed by addition of NECA measured after 60 mins by H33342 staining-based fluorescence analysis. The format is cell-based. The method in brief: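 Cells stably expressing YFP-tagged A3AR, serum-free DMEM/F12 with 2 mM L-glutamine, preincubated 30 min at 37°C with a fixed 10 µM antagonist or with medium only. Rising NECA concentrations were then added for 60 min. Cells were fixed in 3% paraformaldehyde, nuclei stained with H33342 and imaged confocally. Read-out was YFP granule count per cell. Antagonist KD came from the Gaddum dose-ratio equation, n=5 run in triplicate.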

Experiment [5] addresses T3, Adenosine receptor A2a. The experiment is described as follows: Displacement of [3H]-ZM241385 from human adenosine A2A receptor expressed in HeLa cells. The format is cell-based. The method in brief: as §2
On the technique in general: In a radioligand displacement assay an active substance lowers the binding of a labelled ligand.

For a further experiment, the system named is HeLa. In words: Selectivity ratio of Ki for human adenosine A2A receptor expressed in HeLa cells to Ki for human adenosine A3 receptor expressed in CHO CRE-SPAP cells. The format is cell-based.

Calls of active or inactive are those of the source. The rule behind the calls is not given here.

For orientation: pKi means the negative decadic logarithm of the Ki, by convention in mol/L. As usually defined, the Kd is the constant that tells how readily two partners part at equilibrium.

T1 sequence (P0DMS8 whole entry, looked up): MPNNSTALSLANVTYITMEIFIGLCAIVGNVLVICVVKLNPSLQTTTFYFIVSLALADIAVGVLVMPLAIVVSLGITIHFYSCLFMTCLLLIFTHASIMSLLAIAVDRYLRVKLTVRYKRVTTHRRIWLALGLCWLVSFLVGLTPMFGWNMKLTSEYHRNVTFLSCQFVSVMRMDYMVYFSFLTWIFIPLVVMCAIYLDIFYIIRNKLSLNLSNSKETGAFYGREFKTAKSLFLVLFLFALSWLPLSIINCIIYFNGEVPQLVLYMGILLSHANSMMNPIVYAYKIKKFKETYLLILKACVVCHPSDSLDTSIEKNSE

Regarding `Cc1sc2nc(-c3ccoc3)[nH]c(=O)c2c1C`, the figures for the Ki at Adenosine receptor A3 [1] (read-out: pKi (converted)) and on Adenosine receptor A1 were 398 nM and 1950 nM, respectively. Moreover, the Ratio Ki in experiment [2] was 4.
In the same order, the values of `CSc1sc(NC(=O)C=C(C)C)nc1C` are 2190 nM, 29500 nM and 24.
For the compound `COc1cccc2sc(NC(=O)c3cc4ccccc4s3)nc12`, the Ki on Adenosine receptor A3 [1] (read-out: Ki) is 120 nM; on Adenosine receptor A3 [1] (read-out: pKi (converted)), 110 nM; on Adenosine receptor A1, 3090 nM. Also, the Ratio Ki in experiment [2] amounted to 34.
As for `O=C(Nc1nc2c(s1)CCC2)c1cc2ccccc2s1`, the Ki at Adenosine receptor A3 [1] (read-out: pKi (converted)) is 380 nM; at Adenosine receptor A1 it was 2820 nM. Further, the Ratio Ki in experiment [2] turned out to be 5.
In the case of `CCc1cc2c(O)nc(N3CCCC3)nc2s1`, the Ki at Adenosine receptor A3 [1] (read-out: pKi (converted)) was 2290 nM. At Adenosine receptor A2a [3], the result was inactive. In addition, the Ratio Ki in experiment [2] is greater than 38. In addition, the pKi at Adenosine receptor A1 (cho) is listed as greater than 4.
Take `CC(C)(C)C(=O)Nc1nc(C2CC2)cs1`: the Ki is 4900 nM on Adenosine receptor A3 [1] (read-out: pKi (converted)) and 12300 nM at Adenosine receptor A1. Further, the Ratio Ki in experiment [2] was 2.
Consider `CCc1cc2c(O)nc(-c3ccncc3)nc2s1`, for which the Ki on Adenosine receptor A3 [1] (read-out: pKi (converted)) is 2000 nM; on Adenosine receptor A1, 22900 nM. In addition, the Ratio Ki in experiment [2] is 14.
For `O=C(Nc1ccc2[nH]ncc2c1)c1ccc[nH]1` the same measures were 2400 nM, 3160 nM and 1.2.
For the compound `CCc1cc2c(O)ncnc2s1`, the Ki on Adenosine receptor A3 [1] (read-out: pKi (converted)) is 13500 nM; at Adenosine receptor A1, 75900 nM. Besides, the Ratio Ki in experiment [2] turned out to be 6.
Regarding `CCc1cc2c(=O)[nH]c(-c3ccoc3)nc2s1`, the Ki on Adenosine receptor A3 [1] (read-out: pKi (converted)) is 550 nM; on Adenosine receptor A1 it was 56200 nM. The outcome on Adenosine receptor A2a [3] was inactive. Also, the Ratio Ki in experiment [2] amounted to 102. Besides, at Adenosine receptor A3 [4], the Kd is 741 nM.
Consider `O=C(Nc1nc(C2CC2)cs1)c1ccoc1`, for which the Ki at Adenosine receptor A3 [1] (read-out: Ki) was 120 nM; at Adenosine receptor A3 [1] (read-out: pKi (converted)), 105 nM; on Adenosine receptor A1 it was 2950 nM. For the same compound, the outcome on Adenosine receptor A2a [3] was inactive. For the same compound, the Ratio Ki in experiment [2] came to 29.
As to `O=C(Nc1nc2ccccc2s1)c1cc2ccccc2s1`, the Ki on Adenosine receptor A3 [1] (read-out: pKi (converted)) is 331 nM; at Adenosine receptor A1, 6170 nM. The Ratio Ki in experiment [2] was 16.
With `O=C(Nc1nc(C2CC2)cs1)c1cc2ccccc2s1`, the Ki is 40 nM at Adenosine receptor A3 [1] (read-out: Ki), 33.9 nM on Adenosine receptor A3 [1] (read-out: pKi (converted)), 2900 nM on Adenosine receptor A2a [5] and 3720 nM at Adenosine receptor A1. The Ratio Ki in experiment [2] stood at 101; with HeLa, 72. In addition, the Kd on Adenosine receptor A3 [4] was 741 nM.
Regarding `O=c1[nH]c(-c2ccco2)nc2scc(-c3ccco3)c12`, the Ki on Adenosine receptor A3 [1] (read-out: pKi (converted)) was 138 nM; at Adenosine receptor A1, 347 nM. In addition, in experiment [2], the Ratio Ki is 2.
For `CCc1cc2c(=O)[nH]c(C3CC3)nc2s1` the same measures were 1820 nM, 61700 nM and 70.
